Shown are actives, neighbours in structure and some others; about 2.1% of the full set was active somewhere.
m5-HT2A agonist = agonists of mouse serotonin 5-HT2A receptor (HTR2A); P35363; CHO-K1 mHTR2A beta-arrestin complementation, luminescence; percent of 30 µM serotonin response; activation, % at 7.6 µM; 0.66% of 360,000 active; AID 624169;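 active = activation above a run cutoff, the mean activation of all tested compounds plus 3 SD, cut at about 14% in these data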;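 note: 0% = plate median of compound wells and 100% = 30 µM serotonin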
EBI2 antag = antagonists of human EBI2 receptor. P32249. EBI2 beta-arrestin recruitment, luminescence, 7a,25-OHC stimulated. inhibition, % at 5 µM. 0.81% of 360,000 active. AID 651636; in the data active = inhibition above about 38%;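 note: enzyme fragment complementation signal reports receptor beta-arrestin coupling in cells; 0% = agonist plus DMSO wells and 100% = wells without agonist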
Target sequence (P32249 whole entry, looked up, the tested form may be a part): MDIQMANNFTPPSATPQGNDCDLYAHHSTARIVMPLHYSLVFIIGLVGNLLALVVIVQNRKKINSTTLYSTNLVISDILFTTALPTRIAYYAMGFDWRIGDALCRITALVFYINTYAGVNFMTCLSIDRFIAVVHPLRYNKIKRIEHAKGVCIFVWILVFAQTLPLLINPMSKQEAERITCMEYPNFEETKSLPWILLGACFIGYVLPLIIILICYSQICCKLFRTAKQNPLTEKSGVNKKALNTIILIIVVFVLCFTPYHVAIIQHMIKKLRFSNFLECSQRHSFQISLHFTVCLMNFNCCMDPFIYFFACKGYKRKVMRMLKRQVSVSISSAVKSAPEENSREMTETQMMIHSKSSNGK
CCR6 antagonist = blocks CCL20-driven beta-arrestin recruitment at human CCR6; inhibition, % at 20 µM; P51684; CHO-K1 CCR6 PathHunter beta-arrestin, luminescence, CCL20-stimulated; 0.49% of 340,000 active; AID 493098;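 active = compounds whose inhibition of the agonist-driven luminescence signal at 20 µM reaches about 50%, limit read from the data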;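 note: cells stimulated with CCL20 at 14 nM final; plate controls were DMSO with CCL20 for no effect and DMSO without agonist for full effect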
CXCR6 inh = CXCR6 (human) receptor inhibition; O00574; AID 602244; 0.36% of 360,000 active; CHO-K1 PathHunter CXCR6 beta-arrestin, luminescence; inhibition, % at 20 µM; in the data active = inhibition above about 34%, passing the limit was not always enough;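 note: antagonist mode with CXCL16 agonist at 10 nM final; 0% = 10 nM CXCL16 with DMSO and 100% = unstimulated wells without agonist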
APJ antag = antagonists of human APJ apelin receptor; P35414; CHO-K1 APJ beta-arrestin complementation, luminescence; inhibition, % at 20 µM; 0.32% of 330,000 active;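 active = inhibition above about 40% at 20 µM, limit read from the data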;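 note: cells challenged with 10 nM apelin-13 agonist together with compound; plate controls were apelin-13 plus DMSO wells for no effect and DMSO wells lacking apelin-13 for full effect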
APJ ag = activates the human apelin receptor APJ; 0.11% of 330,000 active; CHO-K1 APJ PathHunter beta-arrestin, luminescence; 0% DMSO wells, 100% apelin; activation, % at 20 µM; P35414;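 active = activation more than six SD over the plate average, tested at 20 µM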;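 note: 0% = DMSO alone and 100% = apelin-13 at 10 nM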
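Assay system – PathHunter CHO-K1 APJ (AGTRL-1) beta-arrestin reporter cells · Compound – one dose, 20 µM compound, 1% DMSO · Timing – compound 90 min 25 °C, reagent 1 h · Measured by – luminescence from split beta-galactosidase complementation, Galacton Star/Emerald II substrate · Measure – beta-arrestin recruitment to APJ as agonist activity, luminescent signal · Benchmarks – DMSO vs Apelin-13 10 nM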
MOR ag counter = counter-screen for mouse HTR2A agonists: human mu opioid receptor agonists. shares compounds with m5-HT2A agonist. U2OS OPRM1 beta-arrestin PathHunter, luminescence; DMSO 0%, DAMGO 9.3 µM 100%. activation, % at 9.3 µM. 5.3% of 2,300 active. AID 624380;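 active = mean activation above the mean of DMSO-only wells plus 3 SD, cut at about 0.5% in these data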
m5-HT2A ag conf = mouse HTR2A agonism confirmed. shares compounds with m5-HT2A agonist. CHO-K1 PathHunter beta-arrestin recruitment, luminescence; DMSO 0%, 30 µM serotonin 100%. 19% of 2,300 active. activation, % at 7.6 µM. AID 624381;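 active = mean activation across triplicates above the hit threshold derived in the original primary screen, cut at about 15% in these data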
Numbers without * were called inactive.

Cc1ccc(F)cc1-c1nc(NCC2CC2)nc2ccsc12 was read as m5-HT2A agonist 16*, EBI2 antag 9, CXCR6 inh 8, MOR ag counter 0 and m5-HT2A ag conf 1.
For CC(C)C(=O)Nc1ccc(Oc2ccc3c(c2)C(=O)NC3=O)cc1 the results were m5-HT2A agonist -1, EBI2 antag -8, CCR6 antagonist 6, CXCR6 inh -2, APJ antag 4 and APJ ag 1.
Screening COc1ccc(CN2CCN(C(=O)c3cccs3)CC2)cc1 returned m5-HT2A agonist 29*, EBI2 antag -18, CCR6 antagonist 0, CXCR6 inh 2, APJ antag -17, APJ ag 0, MOR ag counter 0 and m5-HT2A ag conf 50*.
Screening Cc1cc2oc(=O)cc(Cn3ccnc3)c2cc1Cl returned m5-HT2A agonist 26*, EBI2 antag -2, CCR6 antagonist -1, CXCR6 inh 0, APJ antag -4, APJ ag -1, MOR ag counter -1 and m5-HT2A ag conf -3.
C=C(C)c1cccc(C(C)(C)NC(=O)Nc2nncs2)c1 was read as m5-HT2A agonist -4, EBI2 antag 3, CCR6 antagonist 6, CXCR6 inh -15, APJ antag -2 and APJ ag -4.
Cc1c(NC(=O)c2ccccc2NC(=O)COc2ccccc2)cccc1C(=O)O was read as m5-HT2A agonist 17*, EBI2 antag 0, CCR6 antagonist 3, CXCR6 inh -13, APJ antag 9, APJ ag -3, MOR ag counter 0 and m5-HT2A ag conf 0.
Screening O=C1N=C(N2CCOCC2)S/C1=C\c1ccc(-c2ccccc2Cl)o1 returned m5-HT2A agonist 1, EBI2 antag -24, CCR6 antagonist 4, CXCR6 inh 0, APJ antag 15 and APJ ag -2.
`CN(CC(=O)O)S(=O)(=O)c1ccc2c(c1)NC(=O)CC(=O)N2` gave m5-HT2A agonist 6, EBI2 antag -6, CCR6 antagonist -5, CXCR6 inh -4, APJ antag 4 and APJ ag -2.
Screening CC1CCN(c2c(NCC3CCC(C(=O)NCc4ccccc4Cl)CC3)c(=O)c2=O)CC1 (stereo unspecified) returned m5-HT2A agonist 19*, EBI2 antag 9, CCR6 antagonist -8, CXCR6 inh -9, APJ antag 14, APJ ag -4, MOR ag counter 0 and m5-HT2A ag conf -4.
`COc1ccc(/C=C/C(=O)Nc2nonc2NC(C)=O)cc1` gave m5-HT2A agonist 25*, EBI2 antag -6, CCR6 antagonist -1, CXCR6 inh 0, APJ antag 0, APJ ag 0, MOR ag counter -1 and m5-HT2A ag conf -3.
Screening CCOc1ccc(Cl)cc1-c1cc(C(=O)NCc2cc(C(F)(F)F)cc(C(F)(F)F)c2)[nH]n1 returned m5-HT2A agonist -1, EBI2 antag 1 and CXCR6 inh -8.
`CCCC[C@@H]1CNC(=S)N1CCc1cccc(F)c1` gave m5-HT2A agonist 15*, EBI2 antag -4, CCR6 antagonist 15, CXCR6 inh -8, APJ antag 4, APJ ag 3, MOR ag counter 0 and m5-HT2A ag conf -3.
Screening CNC(=S)N1N=C(c2cccs2)CC1c1ccc(OC)cc1 (stereo unspecified) returned m5-HT2A agonist -7, EBI2 antag 13, CCR6 antagonist -1, CXCR6 inh -8, APJ antag 12 and APJ ag 1.

Compound activity deposited in PubChem by several laboratories.
